The source made the active and inactive calls. The rule behind the calls is not given here.

The inhibition is the change of the read-out against control, counted positive when it falls.

The test system of experiment [1] is Prunus dulcis. Put plainly: Inhibition of almond beta-glucosidase at 10 uM using p-nitrophenyl glycopyranoside preincubated for 5 mins followed by substrate addition measured after 20 mins by visible absorption spectroscopic method relative to control. Put shortly:
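Crude click-reaction products screened in situ. Azide (final 15 mM) was reacted with each alkyne using sodium ascorbate/CuSO4 in tBuOH–H2O for 24 h at rt, then diluted with water. Tested at 10 μM per well, assuming quantitative conversion, against almond β-glucosidase at pH 5, 37 °C. p-Nitrophenyl glycoside read-out at 405 nm.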

The target in experiment [2] is T1, Beta-galactosidase (Aspergillus oryzae) (UniProt B7VU80).
T1 sequence (whole entry): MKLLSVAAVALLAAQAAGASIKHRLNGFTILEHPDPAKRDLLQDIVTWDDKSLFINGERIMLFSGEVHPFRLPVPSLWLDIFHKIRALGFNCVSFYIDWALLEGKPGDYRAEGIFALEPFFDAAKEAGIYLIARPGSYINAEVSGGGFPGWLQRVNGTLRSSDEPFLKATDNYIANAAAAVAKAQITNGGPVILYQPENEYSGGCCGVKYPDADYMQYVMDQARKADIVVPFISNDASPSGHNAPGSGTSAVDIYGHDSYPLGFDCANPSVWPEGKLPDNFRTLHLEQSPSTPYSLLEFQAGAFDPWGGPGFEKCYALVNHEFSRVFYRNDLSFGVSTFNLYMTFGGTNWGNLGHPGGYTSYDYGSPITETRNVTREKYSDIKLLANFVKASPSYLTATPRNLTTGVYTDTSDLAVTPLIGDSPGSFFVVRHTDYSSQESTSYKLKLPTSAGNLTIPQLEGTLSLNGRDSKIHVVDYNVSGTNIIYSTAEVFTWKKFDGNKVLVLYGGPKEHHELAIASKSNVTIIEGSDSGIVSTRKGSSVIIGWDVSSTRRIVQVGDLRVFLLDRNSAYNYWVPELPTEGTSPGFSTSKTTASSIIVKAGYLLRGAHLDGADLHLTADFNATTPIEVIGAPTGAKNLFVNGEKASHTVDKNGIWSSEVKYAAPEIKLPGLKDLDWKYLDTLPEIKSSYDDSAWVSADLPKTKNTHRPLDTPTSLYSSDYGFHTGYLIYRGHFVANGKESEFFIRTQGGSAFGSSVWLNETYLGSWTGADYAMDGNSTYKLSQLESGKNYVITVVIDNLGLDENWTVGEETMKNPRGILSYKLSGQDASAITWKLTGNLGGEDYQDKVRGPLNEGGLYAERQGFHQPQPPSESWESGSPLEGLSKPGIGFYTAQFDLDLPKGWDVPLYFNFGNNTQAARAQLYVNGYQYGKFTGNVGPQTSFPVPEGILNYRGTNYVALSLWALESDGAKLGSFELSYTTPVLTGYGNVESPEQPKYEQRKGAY
The experiment in a line: Inhibition of Aspergillus oryzae beta-galactosidase at 1 mM using p-nitrophenyl glycopyranoside preincubated for 5 mins followed by substrate addition measured after 20 mins by visible absorption spectroscopic method relative to control. Put shortly: (§1)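 Test compound at 1 mM in well. Mix: 0.01–0.5 units/mL enzyme plus 10 mM p-nitrophenyl glycopyranoside (aqueous solution), buffered to the enzyme's optimal pH. Enzyme and inhibitor preincubated 5 min at rt. Substrate then added and incubated 20 min at 37 °C. Stopped with sodium borate (pH 9.8). p-Nitrophenolate read at 405 nm. Duplicates averaged.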

For the next experiment, the species on record is Bos taurus. Put plainly: Inhibition of bovine kidney alpha-L-fucosidase at 1 mM using p-nitrophenyl glycopyranoside preincubated for 5 mins followed by substrate addition measured after 20 mins by visible absorption spectroscopic method relative to control. Put shortly:
as §1

In experiment [3] the test system is Prunus dulcis. Put plainly: Inhibition of almond beta-glucosidase at 1 mM using p-nitrophenyl glycopyranoside preincubated for 5 mins followed by substrate addition measured after 20 mins by visible absorption spectroscopic method relative to control. Put shortly:
as §1

A further experiment has as its system Cornu aspersum. Put plainly: Inhibition of snail beta-mannosidase at 1 mM using p-nitrophenyl glycopyranoside preincubated for 5 mins followed by substrate addition measured after 20 mins by visible absorption spectroscopic method relative to control. Put shortly:
as §1

Another experiment has as its system Oryza sativa. Put plainly: Inhibition of rice alpha-glucosidase at 1 mM using p-nitrophenyl glycopyranoside preincubated for 5 mins followed by substrate addition measured after 20 mins by visible absorption spectroscopic method relative to control. Put shortly:
as §1

The target in experiment [4] is Beta-galactosidase (Escherichia coli) (UniProt Q8VNN2). Put plainly: Inhibition of Escherichia coli beta-galactosidase at 1 mM using p-nitrophenyl glycopyranoside preincubated for 5 mins followed by substrate addition measured after 20 mins by visible absorption spectroscopic method relative to control. Put shortly:
as §1

A further experiment has as its system Canavalia ensiformis. The experiment in a line: Inhibition of jack bean beta-N-acetylglucosaminidase at 1 mM using p-nitrophenyl glycopyranoside preincubated for 5 mins followed by substrate addition measured after 20 mins by visible absorption spectroscopic method relative to control. Put shortly:
as §1

A further experiment concerns Aspergillus niger. Put plainly: Inhibition of Aspergillus niger amyloglucosidase at 1 mM using p-nitrophenyl glycopyranoside preincubated for 5 mins followed by substrate addition measured after 20 mins by visible absorption spectroscopic method relative to control. Put shortly: as §1
Experiment [5] has as its target T2, Alpha-mannosidase (Canavalia ensiformis) (UniProt C0HJB3).
T2 sequence (whole entry): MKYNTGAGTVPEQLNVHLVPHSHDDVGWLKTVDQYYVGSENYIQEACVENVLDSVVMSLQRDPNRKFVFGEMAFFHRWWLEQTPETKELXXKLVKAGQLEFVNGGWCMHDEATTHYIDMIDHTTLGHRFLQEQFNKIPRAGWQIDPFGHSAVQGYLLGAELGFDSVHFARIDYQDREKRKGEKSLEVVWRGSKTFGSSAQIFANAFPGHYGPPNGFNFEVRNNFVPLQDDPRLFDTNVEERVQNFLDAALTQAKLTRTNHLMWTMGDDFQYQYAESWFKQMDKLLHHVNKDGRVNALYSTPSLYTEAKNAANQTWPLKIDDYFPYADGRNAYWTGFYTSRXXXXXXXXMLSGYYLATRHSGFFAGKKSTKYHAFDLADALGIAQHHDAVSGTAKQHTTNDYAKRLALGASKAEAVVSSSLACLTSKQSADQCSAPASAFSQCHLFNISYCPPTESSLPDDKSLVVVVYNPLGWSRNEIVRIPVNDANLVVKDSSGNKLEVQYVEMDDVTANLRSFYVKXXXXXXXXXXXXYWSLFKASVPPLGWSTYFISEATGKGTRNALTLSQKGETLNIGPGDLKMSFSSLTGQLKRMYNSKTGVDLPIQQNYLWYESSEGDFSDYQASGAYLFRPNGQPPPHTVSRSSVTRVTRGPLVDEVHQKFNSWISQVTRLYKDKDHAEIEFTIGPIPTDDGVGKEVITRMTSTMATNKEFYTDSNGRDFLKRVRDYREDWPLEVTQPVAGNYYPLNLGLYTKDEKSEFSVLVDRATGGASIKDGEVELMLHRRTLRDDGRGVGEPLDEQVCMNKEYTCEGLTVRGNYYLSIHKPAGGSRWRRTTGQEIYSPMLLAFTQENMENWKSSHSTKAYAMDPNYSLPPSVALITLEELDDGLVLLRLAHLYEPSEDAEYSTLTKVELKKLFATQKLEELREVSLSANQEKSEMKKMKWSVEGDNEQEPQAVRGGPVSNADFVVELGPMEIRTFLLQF
The experiment in a line: Inhibition of jack bean alpha-mannosidase at 1 mM using p-nitrophenyl glycopyranoside preincubated for 5 mins followed by substrate addition measured after 20 mins by visible absorption spectroscopic method relative to control. Put shortly: as §1

For a further experiment, the system named is Saccharomyces cerevisiae. The experiment in a line: Inhibition of yeast alpha glucosidase at 1 mM using p-nitrophenyl glycopyranoside preincubated for 5 mins followed by substrate addition measured after 20 mins by visible absorption spectroscopic method relative to control. Put shortly:
as §1

The target in experiment [6] is Alpha-galactosidase (Coffea arabica) (UniProt Q42656). The experiment in a line: Inhibition of coffee beans alpha-galactosidase at 1 mM using p-nitrophenyl glycopyranoside preincubated for 5 mins followed by substrate addition measured after 20 mins by visible absorption spectroscopic method relative to control. Put shortly:
as §1

Chain of Beta-galactosidase (Escherichia coli) (Q8VNN2 whole entry, looked up): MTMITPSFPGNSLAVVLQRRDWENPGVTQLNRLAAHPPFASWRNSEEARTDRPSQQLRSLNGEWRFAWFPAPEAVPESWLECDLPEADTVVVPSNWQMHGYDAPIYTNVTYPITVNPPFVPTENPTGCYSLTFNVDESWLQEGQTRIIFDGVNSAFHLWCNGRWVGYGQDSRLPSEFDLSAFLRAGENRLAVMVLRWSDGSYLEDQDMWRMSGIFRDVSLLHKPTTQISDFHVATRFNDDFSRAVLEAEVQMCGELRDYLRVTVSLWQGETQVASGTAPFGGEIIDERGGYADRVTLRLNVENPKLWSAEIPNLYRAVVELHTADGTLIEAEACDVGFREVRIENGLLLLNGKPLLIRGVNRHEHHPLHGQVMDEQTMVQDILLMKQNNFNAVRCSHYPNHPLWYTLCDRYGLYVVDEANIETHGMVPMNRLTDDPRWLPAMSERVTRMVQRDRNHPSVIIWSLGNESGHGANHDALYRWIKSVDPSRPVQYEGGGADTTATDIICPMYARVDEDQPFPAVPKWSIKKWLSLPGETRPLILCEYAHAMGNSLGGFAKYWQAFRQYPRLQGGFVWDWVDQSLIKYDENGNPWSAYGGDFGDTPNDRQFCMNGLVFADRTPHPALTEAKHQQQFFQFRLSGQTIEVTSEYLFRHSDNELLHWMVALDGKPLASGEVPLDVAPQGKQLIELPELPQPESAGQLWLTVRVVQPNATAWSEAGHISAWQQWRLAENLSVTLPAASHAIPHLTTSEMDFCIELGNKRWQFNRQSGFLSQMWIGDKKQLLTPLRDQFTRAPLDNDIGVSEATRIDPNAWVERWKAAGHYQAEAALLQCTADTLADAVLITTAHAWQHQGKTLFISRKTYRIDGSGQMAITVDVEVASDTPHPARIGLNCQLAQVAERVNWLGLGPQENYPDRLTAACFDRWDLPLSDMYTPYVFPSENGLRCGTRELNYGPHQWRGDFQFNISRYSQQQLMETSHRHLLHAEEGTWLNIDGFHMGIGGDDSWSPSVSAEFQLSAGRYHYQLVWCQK
Chain of Alpha-galactosidase (Coffea arabica) (Q42656 16-378 limits assumed): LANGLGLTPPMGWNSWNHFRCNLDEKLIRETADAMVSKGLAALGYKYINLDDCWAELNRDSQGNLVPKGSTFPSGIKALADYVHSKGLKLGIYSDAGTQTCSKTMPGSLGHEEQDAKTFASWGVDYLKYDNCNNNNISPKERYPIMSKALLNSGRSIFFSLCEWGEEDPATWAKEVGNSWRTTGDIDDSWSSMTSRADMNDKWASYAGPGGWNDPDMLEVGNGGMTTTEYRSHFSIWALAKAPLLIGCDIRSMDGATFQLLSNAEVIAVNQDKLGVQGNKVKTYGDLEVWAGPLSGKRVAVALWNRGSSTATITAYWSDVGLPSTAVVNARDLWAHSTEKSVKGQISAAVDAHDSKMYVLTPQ

For `COc1ccc(-c2cn(C[C@@H]3NC[C@@H](O)[C@H]3O)nn2)cc1`, the inhibition result with Prunus dulcis [1] is “inactive”.

Turning to `OCc1cn(C[C@@H]2NC[C@@H](O)[C@H]2O)nn1`, the inhibition result in the experiment with Prunus dulcis [1] is “inactive”.

Regarding `O[C@@H]1[C@H](O)CN[C@H]1Cn1cc(CC2CCCCC2)nn1`, the inhibition entry in the experiment with Prunus dulcis [1] is “inactive”.

For `OCc1ccc(-c2cn(C[C@@H]3NC[C@@H](O)[C@H]3O)nn2)cc1`, the inhibition entry in the experiment with Prunus dulcis [1] was “inactive”.

For `O[C@@H]1[C@H](O)CN[C@H]1c1cn(Cc2ccccc2)nn1`, the inhibition entry (in experiment [2]; with Prunus dulcis [3]; in the experiment with Cornu aspersum; in the experiment with Oryza sativa; in experiment [4]; with Canavalia ensiformis) was “inactive” throughout. In addition, the inhibition entry (with Aspergillus niger; in [5]; in the experiment on Saccharomyces cerevisiae; in [6]) was “inactive” in each case. This compound also yielded an inhibition in the experiment filed under Bos taurus of 71%.

Take `O=C(NCc1cn(C[C@@H]2NC[C@@H](O)[C@H]2O)nn1)c1ccccc1`: the inhibition result in the experiment with Prunus dulcis [1] is “inactive”.

Turning to `O[C@@H]1[C@H](O)CN[C@H]1Cn1cc(COc2ccccc2)nn1`, the inhibition result with Prunus dulcis [1] was “inactive”.

Consider `O[C@@H]1[C@H](O)CN[C@H]1CNC(=S)Nc1ccccc1`, for which the inhibition result (in experiment [2]; in the experiment filed under Bos taurus; in the experiment on Oryza sativa; in [4]; in the experiment with Canavalia ensiformis; in experiment [5]) was “inactive” each time. In addition, in the experiment with Saccharomyces cerevisiae, the inhibition result is “inactive”. In addition, the inhibition with Prunus dulcis [3] came out at 74%; in the experiment with Cornu aspersum it was 45%; in the experiment with Aspergillus niger it was 18%; in [6], 16%.

As for `Cc1oc(CO)cc1C(=O)NCc1cn(C[C@@H]2NC[C@@H](O)[C@H]2O)nn1`, the inhibition result with Prunus dulcis [1] was “inactive”.

With `O[C@@H]1[C@@H](c2cn(Cc3ccccc3)nn2)NC[C@@H]1O`, the inhibition result (in [2]; in the experiment on Prunus dulcis [3]; with Cornu aspersum; with Oryza sativa; in [4]; in the experiment on Canavalia ensiformis) was “inactive” throughout. Also, the inhibition result (with Aspergillus niger; with Saccharomyces cerevisiae; in [6]) was “inactive” each time. Besides, the figures for the inhibition (in the experiment listed under Bos taurus; in experiment [5]) were 21% and 30%, respectively.

`NCc1cn(C[C@@H]2NC[C@@H](O)[C@H]2O)nn1`: the inhibition result in the experiment with Prunus dulcis [1] was “inactive”.

In the case of `O=C(O)CCCc1cn(C[C@@H]2NC[C@@H](O)[C@H]2O)nn1`, the inhibition entry with Prunus dulcis [1] is “inactive”.

`OCCOCCOCCOCCOCCOCCOCc1cn(C[C@@H]2NC[C@@H](O)[C@H]2O)nn1`: the inhibition entry in the experiment on Prunus dulcis [1] was “inactive”.

With `OCCOCc1cn(C[C@@H]2NC[C@@H](O)[C@H]2O)nn1`, the inhibition entry with Prunus dulcis [1] is “inactive”.

Consider `CN(Cc1ccccc1)Cc1cn(C[C@@H]2NC[C@@H](O)[C@H]2O)nn1`, for which the inhibition result in the experiment with Prunus dulcis [1] was “inactive”.

Regarding `O[C@@H]1[C@H](O)CN[C@H]1Cn1cc(C2(O)CCCCC2)nn1`, the inhibition result with Prunus dulcis [1] is “inactive”.

Regarding `Cc1ccc(S(=O)(=O)OCCOCCOCCOCCOCCOCCOCc2cn(C[C@@H]3NC[C@@H](O)[C@H]3O)nn2)cc1`, the inhibition result in the experiment with Prunus dulcis [1] is “inactive”.

For `COC(=O)c1cn(C[C@@H]2NC[C@@H](O)[C@H]2O)nn1`, the inhibition result with Prunus dulcis [1] is “inactive”.

Regarding `COc1ccc2cc(-c3cn(C[C@@H]4NC[C@@H](O)[C@H]4O)nn3)ccc2c1`, the inhibition entry with Prunus dulcis [1] is “inactive”.

As to `OCCCc1cn(C[C@@H]2NC[C@@H](O)[C@H]2O)nn1`, in the experiment on Prunus dulcis [1], the inhibition entry is “inactive”.

For `O=C(NC[C@@H]1NC[C@@H](O)[C@H]1O)c1ccccc1`, the inhibition entry (in experiment [2]; in the experiment on Cornu aspersum; in the experiment with Oryza sativa; in experiment [4]; in the experiment on Aspergillus niger; with Saccharomyces cerevisiae) was “inactive” each time. Further, the inhibition entry in experiment [6] is “inactive”. Also, the inhibition amounted to 15% in the experiment listed under Bos taurus, 79% in the experiment on Prunus dulcis [3], 17% in the experiment on Canavalia ensiformis and 71% in experiment [5].

For `O[C@H]1[C@@H](O)CN[C@@H]1Cn1cc(-c2ccccc2)nn1`, the inhibition result (in [2]; in the experiment filed under Bos taurus; with Cornu aspersum; with Oryza sativa; in experiment [4]; with Canavalia ensiformis) was “inactive” throughout. For the same compound, the inhibition result (in the experiment with Aspergillus niger; in the experiment with Saccharomyces cerevisiae; in experiment [6]) was “inactive” each time. Besides, the inhibition in the experiment on Prunus dulcis [3] amounted to 49%; in experiment [5], 60%.

The record behind these values is ChEMBL document CHEMBL4190262, “Tuning of β-glucosidase and α-galactosidase inhibition by generation and in situ screening of a library of pyrrolidine-triazole hybrid molecules” (Eur J Med Chem, 2017).
